In ChEMBL document CHEMBL4616691 (ACS Med Chem Lett, 2020):
Converted amounts (≈) assume the structure as drawn. The source made the active and inactive calls. The calls are words filed in the database; no cut-off is given here.

What was measured:
[1] = Thermodynamic solubility in 0.001N HCl by HPLC analysis; format: physicochemical; conditions: for solubility thermodynamic: 0.001N HCl, read-out: Therm_solubility
In short: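 Thermodynamic solubility measured in 0.001 N HCl (pH 3), chosen to resemble acidic gastric fluid. Dissolved compound quantified by HPLC and reported in […].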

[2] = Inhibition of NPC1/VDAC1 in HUVEC cells assessed as reduction in cell proliferation pretreated for 24 hrs followed by [3H]thymidine incorporation by scintillation counter method; format: cell-based; conditions: Homo sapiens
In short: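 HUVEC proliferation read by [³H]-thymidine incorporation, giving IC50. Mean ± SD of three independent experiments, each run in triplicate.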

HUVEC [3] = assay: Inhibition of NPC1/VDAC1 in HUVEC cells assessed as inhibition of tube formation at 3 uM measured after 24 hrs by Calcein-AM staining based fluorescence microscopy analysis relative to control; format: cell-based; conditions: Homo sapiens
In short: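 HUVECs seeded on Matrigel-coated wells and treated with DMSO or 3 μM compound for 24 h. Networks stained with Calcein-AM and imaged by fluorescence microscopy. Total tube length quantified from the images against DMSO control. Mean ± SD of three independent experiments.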

Cytochrome P450 3A4 = Cytochrome P450 3A4 (Homo sapiens, UniProt P08684); assay: Inhibition of CYP3A4 (unknown origin); format: ADME
[4] = molecular target: Serine/threonine-protein kinase mTOR (Homo sapiens) (UniProt P42345); assay: Inhibition of mTOR in HUVEC cells assessed as reduction in phosphorylation of p70S6K measured after 24 hrs by Western blot analysis; format: cell-based
In short: (§1)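 HUVECs exposed to test compound at 0.05, 0.25, 0.5, 1 or 2 μM, or DMSO vehicle, for 24 h. Lysates probed by western blot for VEGFR2, phospho- and total ACC, phospho- and total S6K, with β-actin as loading reference.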

[5] = molecular target: T1, NPC intracellular cholesterol transporter 1 (Homo sapiens) (UniProt O15118); assay: Inhibition of NPC1 in HUVEC cells assessed as accumulation of cholesterol in perinuclear structure at 0.2 uM incubated for 24 hrs by filipin staining based confocal microscopy analysis; format: cell-based
T1 sequence (whole entry): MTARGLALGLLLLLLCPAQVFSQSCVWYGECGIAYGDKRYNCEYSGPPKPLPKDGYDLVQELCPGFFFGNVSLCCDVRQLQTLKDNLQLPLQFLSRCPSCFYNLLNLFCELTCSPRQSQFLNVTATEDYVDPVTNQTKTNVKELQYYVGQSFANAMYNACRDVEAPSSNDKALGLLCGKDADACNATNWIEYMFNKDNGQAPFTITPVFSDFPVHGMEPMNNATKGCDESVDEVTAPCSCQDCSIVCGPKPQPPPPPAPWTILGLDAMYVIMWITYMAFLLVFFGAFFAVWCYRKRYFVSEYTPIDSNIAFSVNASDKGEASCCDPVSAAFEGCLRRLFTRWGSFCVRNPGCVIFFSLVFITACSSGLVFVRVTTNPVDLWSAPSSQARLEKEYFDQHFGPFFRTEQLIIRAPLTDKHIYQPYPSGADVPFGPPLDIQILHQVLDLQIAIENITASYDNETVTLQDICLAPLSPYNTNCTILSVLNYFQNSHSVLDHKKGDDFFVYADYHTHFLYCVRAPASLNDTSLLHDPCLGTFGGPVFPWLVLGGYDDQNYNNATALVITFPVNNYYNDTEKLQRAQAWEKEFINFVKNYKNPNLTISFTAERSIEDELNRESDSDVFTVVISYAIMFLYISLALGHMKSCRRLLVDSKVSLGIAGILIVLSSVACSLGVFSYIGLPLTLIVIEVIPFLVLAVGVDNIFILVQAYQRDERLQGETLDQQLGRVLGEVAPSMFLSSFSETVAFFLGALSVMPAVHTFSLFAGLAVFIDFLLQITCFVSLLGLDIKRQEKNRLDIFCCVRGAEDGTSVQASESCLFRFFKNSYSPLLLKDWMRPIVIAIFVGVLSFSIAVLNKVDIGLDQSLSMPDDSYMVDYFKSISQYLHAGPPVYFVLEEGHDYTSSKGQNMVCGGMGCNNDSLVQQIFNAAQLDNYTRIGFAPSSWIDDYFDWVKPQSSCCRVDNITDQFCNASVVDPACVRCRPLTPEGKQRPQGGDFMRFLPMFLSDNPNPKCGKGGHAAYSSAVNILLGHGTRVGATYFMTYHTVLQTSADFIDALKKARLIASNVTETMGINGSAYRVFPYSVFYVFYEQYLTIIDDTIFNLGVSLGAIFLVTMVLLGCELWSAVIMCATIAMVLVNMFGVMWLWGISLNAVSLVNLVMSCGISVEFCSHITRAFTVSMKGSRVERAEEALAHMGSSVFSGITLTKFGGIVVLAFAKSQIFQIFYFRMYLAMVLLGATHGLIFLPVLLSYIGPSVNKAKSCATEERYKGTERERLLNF
In short: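 Primary HUVECs incubated 24 h with 0.2 μM compound or DMSO. Intracellular cholesterol stained with filipin and imaged by confocal fluorescence microscopy, 25x objective.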

[6] = molecular target: Vascular endothelial growth factor receptor 2 (Homo sapiens) (UniProt P35968); assay: Inhibition of VEGFR2 glycosylation in HUVEC cells assessed as disappearance of VEGFR2 at 0.5 to 2 uM measured after 24 hrs by Western blot analysis; format: cell-based; in short: as §1
[7] = molecular target: AMP-activated protein kinase, AMPK (Homo sapiens) (UniProt P54646+O43741+P54619+Q9UGJ0+Q9Y478+Q13131+Q9UGI9); assay: Activation of AMPK in HUVEC cells assessed as phosphorylation of acetyl CoA carboxylase measured after 24 hrs by Western blot analysis; format: cell-based; in short: as §1
HUVEC [8] = assay: Effect on VEGFR2 localization in human HUVEC cells assessed as accumulation of VEGFR2 in perinuclear region at 2 uM by DAPI staining based confocal micrscopy; format: functional, cell-based
In short: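 HUVECs treated with DMSO or 2 μM compound. Cells immunostained for VEGFR2 (green) and Golgi marker GM130 (red), nuclei counterstained with DAPI. Imaged by confocal microscopy, scoring perinuclear VEGFR2 and its colocalization with GM130.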

Cytochrome P450 3A4, sequence (P08684 whole entry): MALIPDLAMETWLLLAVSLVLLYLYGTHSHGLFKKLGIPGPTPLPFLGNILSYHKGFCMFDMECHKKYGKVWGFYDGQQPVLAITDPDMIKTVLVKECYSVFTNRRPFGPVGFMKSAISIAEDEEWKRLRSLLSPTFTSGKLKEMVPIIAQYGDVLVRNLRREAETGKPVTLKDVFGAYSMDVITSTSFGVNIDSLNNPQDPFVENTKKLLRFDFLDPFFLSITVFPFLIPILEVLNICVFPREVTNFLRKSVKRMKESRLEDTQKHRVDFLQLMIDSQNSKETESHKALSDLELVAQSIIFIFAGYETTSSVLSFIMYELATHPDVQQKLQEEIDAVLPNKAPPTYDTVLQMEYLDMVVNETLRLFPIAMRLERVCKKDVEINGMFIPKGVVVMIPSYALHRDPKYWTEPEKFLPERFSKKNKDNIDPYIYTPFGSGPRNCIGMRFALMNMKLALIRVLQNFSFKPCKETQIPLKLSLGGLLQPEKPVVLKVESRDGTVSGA
Vascular endothelial growth factor receptor 2 (Homo sapiens), sequence (P35968 whole entry): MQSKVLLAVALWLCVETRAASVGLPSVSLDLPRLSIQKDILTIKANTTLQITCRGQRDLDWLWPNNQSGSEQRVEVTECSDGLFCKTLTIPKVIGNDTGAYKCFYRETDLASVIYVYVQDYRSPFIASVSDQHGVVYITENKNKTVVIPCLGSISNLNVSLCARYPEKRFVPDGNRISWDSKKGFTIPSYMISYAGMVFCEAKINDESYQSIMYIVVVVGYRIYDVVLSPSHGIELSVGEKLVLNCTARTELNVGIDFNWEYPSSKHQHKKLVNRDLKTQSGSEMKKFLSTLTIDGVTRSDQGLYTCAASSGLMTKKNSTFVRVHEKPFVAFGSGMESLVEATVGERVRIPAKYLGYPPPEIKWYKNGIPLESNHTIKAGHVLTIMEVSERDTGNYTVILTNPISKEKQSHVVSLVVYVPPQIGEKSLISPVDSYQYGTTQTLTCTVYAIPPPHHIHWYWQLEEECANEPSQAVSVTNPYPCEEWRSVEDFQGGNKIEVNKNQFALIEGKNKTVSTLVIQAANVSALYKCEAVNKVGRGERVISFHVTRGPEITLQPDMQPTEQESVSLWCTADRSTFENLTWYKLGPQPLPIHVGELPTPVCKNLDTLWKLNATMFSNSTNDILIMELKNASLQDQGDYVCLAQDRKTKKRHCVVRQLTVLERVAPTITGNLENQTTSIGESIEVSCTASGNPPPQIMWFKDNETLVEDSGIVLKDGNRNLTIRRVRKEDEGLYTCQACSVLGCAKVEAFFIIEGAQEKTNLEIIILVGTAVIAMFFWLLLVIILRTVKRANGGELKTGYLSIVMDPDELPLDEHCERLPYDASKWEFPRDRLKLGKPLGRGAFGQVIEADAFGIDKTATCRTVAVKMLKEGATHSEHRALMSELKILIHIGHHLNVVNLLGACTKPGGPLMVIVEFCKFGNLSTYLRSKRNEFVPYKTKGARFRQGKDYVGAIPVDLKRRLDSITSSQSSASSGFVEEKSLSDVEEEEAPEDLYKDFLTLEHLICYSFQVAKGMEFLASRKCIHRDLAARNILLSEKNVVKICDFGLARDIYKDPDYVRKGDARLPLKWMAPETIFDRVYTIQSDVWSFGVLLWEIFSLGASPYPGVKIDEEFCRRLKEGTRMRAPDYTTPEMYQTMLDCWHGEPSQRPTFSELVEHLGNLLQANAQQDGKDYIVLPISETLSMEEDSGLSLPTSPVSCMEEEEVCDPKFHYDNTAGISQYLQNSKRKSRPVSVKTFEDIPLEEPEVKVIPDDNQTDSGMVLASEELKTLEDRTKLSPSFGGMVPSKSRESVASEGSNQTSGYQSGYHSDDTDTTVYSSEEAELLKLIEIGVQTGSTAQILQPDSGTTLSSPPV

CCC(C)n1ncn(-c2ccc(N3CCN(c4ccc(OC[C@@H]5CO[C@@](Cn6ccnc6)(c6ccc(Cl)cc6Cl)O5)cn4)CC3)cc2)c1=O (some centres not stated)
solubility thermodynamic [1]: 2.94 µg/mL (≈ 4.16 µM)
IC50 [2]: 69.1 nM

CCC(C)n1ncn(-c2ccc(N3CCN(c4ccc(OC[C@@H]5CO[C@@](Cn6ccnc6)(c6ccc(Cl)cc6Cl)O5)nc4)CC3)cc2)c1=O (some centres not stated)
solubility thermodynamic [1]: 6.48 µg/mL (≈ 9.19 µM)
IC50 [2]: 468 nM

CCC(C)n1ncn(-c2ccc(N3CCN(c4ccc(OC[C@@H]5CO[C@@](Cn6cncn6)(c6ccc(Cl)cc6Cl)O5)cc4)CC3)c(F)c2)c1=O (some centres not stated)
solubility thermodynamic [1]: 0.0291 µg/mL (≈ 0.0402 µM)
IC50 [2]: 128 nM

CCC(C)n1ncn(-c2ccc(N3CCN(c4ccc(OC[C@@H]5CO[C@@](Cn6cncn6)(c6ccc(Cl)cc6Cl)O5)cc4)CC3)cn2)c1=O (some centres not stated)
solubility thermodynamic [1]: 0.496 µg/mL (≈ 0.703 µM)
IC50 [2]: 188 nM

CCC(C)n1ncn(-c2ccc(N3CCN(c4ccc(OC[C@@H]5CO[C@@](Cn6cnnn6)(c6ccc(Cl)cc6Cl)O5)cn4)CC3)cc2)c1=O (some centres not stated)
inhibition (HUVEC [3]): 70%
IC50 (Cytochrome P450 3A4): > 90000 nM
inhibition [4]: Dose-dependent effect
solubility thermodynamic [1]: 0.951 µg/mL (≈ 1.34 µM)
inhibition [5]: Active
inhibition [6]: Active
Activity [7]: Dose-dependent effect
IC50 [2]: 77.1 nM
Activity (HUVEC [8]): Active

CCC(C)n1ncn(-c2ccc(N3CCN(c4ccc(OC[C@@H]5CO[C@@](Cn6cncn6)(c6ccc(Cl)cc6Cl)O5)nc4)CC3)c(F)c2)c1=O (some centres not stated)
solubility thermodynamic [1]: 0.255 µg/mL (≈ 0.352 µM)
IC50 [2]: 446 nM

CCC(C)n1ncn(-c2ccc(N3CCN(c4ccc(OC[C@@H]5CO[C@@](Cn6ccnc6)(c6ccc(Cl)cc6Cl)O5)cc4)CC3)nc2)c1=O (some centres not stated)
solubility thermodynamic [1]: 7.99 µg/mL (≈ 11.3 µM)
IC50 [2]: 98.5 nM

CCC(C)n1ncn(-c2ccc(N3CCN(c4ccc(OC[C@@H]5CO[C@@](Cn6cncn6)(c6ccc(Cl)cc6Cl)O5)cc4)CC3)nc2)c1=O (some centres not stated)
solubility thermodynamic [1]: 0.0539 µg/mL (≈ 0.0763 µM)
IC50 [2]: 222 nM

CCC(C)n1ncn(-c2ccc(N3CCN(c4ccc(OC[C@@H]5CO[C@@](Cn6cnnn6)(c6ccc(Cl)cc6Cl)O5)cc4)CC3)cc2)c1=O (some centres not stated)
solubility thermodynamic [1]: 0.321 µg/mL (≈ 0.455 µM)
inhibition [5]: Active

CCC(C)n1ncn(-c2ccc(N3CCN(c4ccc(OC[C@@H]5CO[C@@](Cn6cncn6)(c6ccc(Cl)cc6Cl)O5)cn4)CC3)c(F)c2)c1=O (some centres not stated)
solubility thermodynamic [1]: 0.848 µg/mL (≈ 1.17 µM)
IC50 [2]: 173 nM

CCC(C)n1ncn(-c2ccc(N3CCN(c4ccc(OCC5COC(Cn6cncn6)(c6ccc(Cl)cc6Cl)O5)cc4)CC3)cc2)c1=O (configuration not stated) [ITRACONAZOLE]
Therm_solubility ([1]; buffer): 0.0101 µg/mL
inhibition [5]: Active
Activity (HUVEC [8]): Active

CCC(C)n1ncn(-c2ccc(N3CCN(c4ccc(OC[C@@H]5CO[C@@](Cn6ccnc6)(c6ccc(Cl)cc6Cl)O5)cc4)CC3)c(F)c2)c1=O (some centres not stated)
solubility thermodynamic [1]: 17.2 µg/mL (≈ 23.7 µM)
IC50 [2]: 70.1 nM

CCC(C)n1ncn(-c2ccc(N3CCN(c4ccc(OC[C@@H]5CO[C@@](Cn6cncn6)(c6ccc(Cl)cc6Cl)O5)cn4)CC3)cc2)c1=O (some centres not stated)
solubility thermodynamic [1]: 0.114 µg/mL (≈ 0.161 µM)
IC50 [2]: 380 nM

CCC(C)n1ncn(-c2ccc(N3CCN(c4ccc(OC[C@@H]5CO[C@@](Cn6cnnn6)(c6ccc(Cl)cc6Cl)O5)cc4)CC3)c(F)c2)c1=O (some centres not stated)
IC50 (Cytochrome P450 3A4): > 90000 nM
solubility thermodynamic [1]: 0.0528 µg/mL (≈ 0.0729 µM)
inhibition [5]: Active
IC50 [2]: 153 nM

CCC(C)n1ncn(-c2ccc(N3CCN(c4ccc(OC[C@@H]5CO[C@@](Cn6cncn6)(c6ccc(Cl)cc6Cl)O5)nc4)CC3)cc2)c1=O (some centres not stated)
solubility thermodynamic [1]: 0.116 µg/mL (≈ 0.164 µM)
IC50 [2]: 687 nM

CCC(C)n1ncn(-c2ccc(N3CCN(c4ccc(OC[C@@H]5CO[C@@](Cn6ccnc6)(c6ccc(Cl)cc6Cl)O5)cn4)CC3)c(F)c2)c1=O (some centres not stated)
solubility thermodynamic [1]: 125 µg/mL (≈ 173 µM)
IC50 [2]: 68 nM

CCC(C)n1ncn(-c2ccc(N3CCN(c4ccc(OC[C@@H]5CO[C@@](Cn6cnnn6)(c6ccc(Cl)cc6Cl)O5)cn4)CC3)c(F)c2)c1=O (some centres not stated)
solubility thermodynamic [1]: 0.708 µg/mL (≈ 0.975 µM)
inhibition [5]: Active
IC50 [2]: 108 nM

CCC(C)n1ncn(-c2ccc(N3CCN(c4ccc(OC[C@@H]5CO[C@@](Cn6ccnc6)(c6ccc(Cl)cc6Cl)O5)cc4)CC3)cn2)c1=O (some centres not stated)
solubility thermodynamic [1]: 41.3 µg/mL (≈ 58.6 µM)
IC50 [2]: 636 nM
